Laboratory results from ChEMBL document CHEMBL1155528, “1,4-dihydropyrazolo[4,3-d]imidazole phenyl derivatives: a novel type II Raf kinase inhibitors” (Bioorg Med Chem Lett, 2010).
The source made the active and inactive calls. The calls are words filed in the database; no cut-off is given here.

Experiments:
[1] = (§1) Antiproliferative activity against human A375P cells after 24 hrs by MTT assay; assay type: functional
In short: (§2)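 A375P cells (ATCC) grown in DMEM with 10% FBS and 1% penicillin/streptomycin at 37 °C, 5% CO2. Detached with 0.05% trypsin–0.02% EDTA, seeded at 5 × 10³ cells/well, and left 24 h before 12-point threefold serial dilutions were added. Viability was read by MTT reduction (CellTiter 96) at 590 nm, and GI50 was derived.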

[2] = (§3) Antiproliferative activity against human WM3629 cells after 24 hrs by MTT assay; assay type: functional; settings: WM3629, 24 h
In short: (§4)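 WM3629 cells (Wistar Institute) were kept in Tu2% medium. GI50 was determined by MTT as for A375P: 5 × 10³ cells/well, 24 h settling, 12-point threefold serial dilutions, and absorbance at 590 nm.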

[3] = target: T1, RAF proto-oncogene serine/threonine-protein kinase (Homo sapiens, UniProt P04049); assay: Inhibition of human cRAF using [33P-ATP] as a substrate by scintillation counting
In short: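 Run 40 min at room temperature, then stopped with 3% phosphoric acid. Spotted on P30 filter mat, washed in 75 mM phosphoric acid and methanol, dried, and scintillation-counted. IC50 came from a profiler service.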

[4] = target: Tyrosine-protein kinase ABL1 (Homo sapiens) (UniProt P00519); assay: Inhibition of human ABL; settings: concentration not given here
In short: (§5)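 Tested in an outsourced 30-kinase profiling service panel at a single concentration of 10, with percent inhibition reported.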

[5] = target: ALK tyrosine kinase receptor (Homo sapiens) (UniProt Q9UM73); assay: Inhibition of human ALK; settings: concentration not given here; in short: as §5
Rattus norvegicus = species: Rattus norvegicus; assay: Inhibition of rat AMPK; settings: concentration not given here
In short: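 Part of an outsourced radiometric kinase panel of 30 kinases, tested at a single concentration of 10 µM. Read-out is percent inhibition of kinase activity.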

[6] = target: Aurora kinase A (Homo sapiens) (UniProt O14965); assay: Inhibition of human aurora A; settings: concentration not given here; in short: as §5
[7] = target: Cytoplasmic tyrosine-protein kinase BMX (Homo sapiens) (UniProt P51813); assay: Inhibition of human BMX; settings: concentration not given here; in short: as §5
[8] = target: Tyrosine-protein kinase BTK (Homo sapiens) (UniProt Q06187); assay: Inhibition of human BTK; settings: concentration not given here; in short: as §5
[9] = target: Cyclin-dependent kinase 2/cyclin E1 (Homo sapiens) (UniProt P24864+P24941); assay: Inhibition of human CDK2/cyclin E; assay type: protein-complex assay; settings: concentration not given here; in short: as §5
[10] = target: Cyclin-dependent kinase 5/CDK5 activator 1 (Homo sapiens) (UniProt Q00535+Q15078); assay: Inhibition of human CDK5/p35; assay type: protein-complex assay; settings: concentration not given here; in short: as §5
[11] = target: Casein kinase II (Homo sapiens) (UniProt P67870+P68400+P19784); assay: Inhibition of human CK2; assay type: protein-complex assay; settings: concentration not given here; in short: as §5
[12] = target: Mast/stem cell growth factor receptor Kit (Homo sapiens) (UniProt P10721); assay: Inhibition of human cKIT; settings: concentration not given here; in short: as §5
[13] = target: T1, RAF proto-oncogene serine/threonine-protein kinase; assay: Inhibition of human RAF; settings: concentration not given here
In short: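 Human C-Raf (5–10 mU) incubated with 0.66 mg/mL myelin basic protein in 25 mM Tris pH 7.5, 0.02 mM EGTA, 10 mM Mg acetate. Spotted on P30 filter, washed in 75 mM phosphoric acid and methanol, then scintillation counted. Outsourced profiling service.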

[14] = target: Proto-oncogene tyrosine-protein kinase Src (Homo sapiens) (UniProt P12931); assay: Inhibition of human cSRC; settings: concentration not given here; in short: as §5
[15] = target: Ephrin type-A receptor 1 (Homo sapiens) (UniProt P21709); assay: Inhibition of human EphA1; settings: concentration not given here; in short: as §5
[16] = target: Fibroblast growth factor receptor 1 (Homo sapiens) (UniProt P11362); assay: Inhibition of human FGFR1; settings: concentration not given here; in short: as §5
[17] = target: Receptor-type tyrosine-protein kinase FLT3 (Homo sapiens) (UniProt P36888); assay: Inhibition of human Flt3; settings: concentration not given here; in short: as §5
[18] = target: Macrophage colony-stimulating factor 1 receptor (Homo sapiens) (UniProt P07333); assay: Inhibition of human FMS; settings: concentration not given here; in short: as §5
[19] = target: Insulin-like growth factor 1 receptor (Homo sapiens) (UniProt P08069); assay: Inhibition of human IGF1R; settings: concentration not given here; in short: as §5
[20] = target: Inhibitor of nuclear factor kappa-B kinase subunit beta (Homo sapiens) (UniProt O14920); assay: Inhibition of human IKK-beta; settings: concentration not given here; in short: as §5
[21] = target: Insulin receptor (Homo sapiens) (UniProt P06213); assay: Inhibition of human IR; settings: concentration not given here; in short: as §5
[22] = target: Tyrosine-protein kinase JAK2 (Homo sapiens) (UniProt O60674); assay: Inhibition of human JAK2; settings: concentration not given here; in short: as §5
[23] = target: Vascular endothelial growth factor receptor 2 (Homo sapiens) (UniProt P35968); assay: Inhibition of human KDR; settings: concentration not given here; in short: as §5
[24] = target: Hepatocyte growth factor receptor (Homo sapiens) (UniProt P08581); assay: Inhibition of human Met; settings: concentration not given here; in short: as §5
[25] = target: Ribosomal protein S6 kinase beta-1 (Homo sapiens) (UniProt P23443); assay: Inhibition of human p701S6K; settings: concentration not given here; in short: as §5
[26] = target: Platelet-derived growth factor receptor alpha (Homo sapiens) (UniProt P16234); assay: Inhibition of human PDGFRalpha; settings: concentration not given here; in short: as §5
[27] = target: Serine/threonine-protein kinase PLK1 (Homo sapiens) (UniProt P53350); assay: Inhibition of human PLK1; settings: concentration not given here; in short: as §5
[28] = target: Angiopoietin-1 receptor (Homo sapiens) (UniProt Q02763); assay: Inhibition of human Tie2; settings: concentration not given here; in short: as §5
[29] = target: BDNF/NT-3 growth factors receptor (Homo sapiens) (UniProt Q16620); assay: Inhibition of human TrkB; settings: concentration not given here; in short: as §5
[30] = target: Tyrosine-protein kinase receptor UFO (Homo sapiens) (UniProt P30530); assay: Inhibition of human AXL; settings: concentration not given here; in short: as §5
[31] = target: Tyrosine-protein kinase SYK (Homo sapiens) (UniProt P43405); assay: Inhibition of human SYK; settings: concentration not given here
A375P = assay: as §1; assay type: functional; in short: as §2
WM3629 = assay: as §3; assay type: functional; in short: as §4

T1 sequence (P04049 whole entry): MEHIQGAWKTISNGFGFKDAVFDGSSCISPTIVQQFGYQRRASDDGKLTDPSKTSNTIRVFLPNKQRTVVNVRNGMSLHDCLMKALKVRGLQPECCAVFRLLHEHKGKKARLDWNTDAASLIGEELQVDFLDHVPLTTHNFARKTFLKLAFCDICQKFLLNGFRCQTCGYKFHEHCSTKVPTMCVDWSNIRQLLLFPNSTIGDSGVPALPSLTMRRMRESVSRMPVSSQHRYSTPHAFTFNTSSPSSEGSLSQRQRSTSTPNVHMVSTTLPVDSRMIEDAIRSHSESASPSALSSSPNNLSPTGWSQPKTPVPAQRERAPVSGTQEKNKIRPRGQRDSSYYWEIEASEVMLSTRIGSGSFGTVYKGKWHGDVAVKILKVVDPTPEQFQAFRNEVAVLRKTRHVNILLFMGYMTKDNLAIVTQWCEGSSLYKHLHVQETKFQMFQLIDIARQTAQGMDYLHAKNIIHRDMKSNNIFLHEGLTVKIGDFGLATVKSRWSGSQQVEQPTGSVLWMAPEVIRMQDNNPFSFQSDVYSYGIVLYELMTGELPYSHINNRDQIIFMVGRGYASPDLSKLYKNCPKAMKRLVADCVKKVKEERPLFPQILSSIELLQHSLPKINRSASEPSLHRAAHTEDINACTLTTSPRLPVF
Sequence of Angiopoietin-1 receptor (Homo sapiens) (Q02763 whole entry): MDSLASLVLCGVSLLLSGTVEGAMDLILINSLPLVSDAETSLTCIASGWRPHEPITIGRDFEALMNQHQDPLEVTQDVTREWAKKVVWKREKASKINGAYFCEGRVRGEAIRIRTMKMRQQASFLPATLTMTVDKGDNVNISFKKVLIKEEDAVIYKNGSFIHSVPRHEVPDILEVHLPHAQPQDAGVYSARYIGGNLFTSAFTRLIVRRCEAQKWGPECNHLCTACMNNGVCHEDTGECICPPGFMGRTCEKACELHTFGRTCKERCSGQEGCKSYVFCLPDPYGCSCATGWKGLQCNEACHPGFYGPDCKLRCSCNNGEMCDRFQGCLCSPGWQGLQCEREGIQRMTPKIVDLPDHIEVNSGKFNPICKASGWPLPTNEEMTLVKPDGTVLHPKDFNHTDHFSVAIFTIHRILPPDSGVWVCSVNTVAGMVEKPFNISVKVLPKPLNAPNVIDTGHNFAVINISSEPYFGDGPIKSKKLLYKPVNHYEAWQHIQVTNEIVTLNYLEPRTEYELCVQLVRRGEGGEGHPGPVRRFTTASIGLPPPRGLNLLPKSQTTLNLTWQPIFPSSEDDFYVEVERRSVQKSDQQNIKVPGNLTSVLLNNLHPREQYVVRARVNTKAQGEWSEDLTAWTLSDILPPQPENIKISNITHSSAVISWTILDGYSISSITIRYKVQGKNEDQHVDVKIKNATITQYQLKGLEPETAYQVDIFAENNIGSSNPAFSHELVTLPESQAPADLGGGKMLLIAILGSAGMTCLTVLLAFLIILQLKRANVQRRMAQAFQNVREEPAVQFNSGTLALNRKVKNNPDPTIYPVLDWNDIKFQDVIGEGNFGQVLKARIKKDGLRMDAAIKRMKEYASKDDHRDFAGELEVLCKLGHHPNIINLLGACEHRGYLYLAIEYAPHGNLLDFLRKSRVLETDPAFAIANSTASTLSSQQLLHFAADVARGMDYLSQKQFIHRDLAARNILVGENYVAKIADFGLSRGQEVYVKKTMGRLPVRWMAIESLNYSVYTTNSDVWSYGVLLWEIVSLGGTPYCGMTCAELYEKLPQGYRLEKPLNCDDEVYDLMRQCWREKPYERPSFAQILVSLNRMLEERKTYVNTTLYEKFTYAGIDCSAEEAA
Sequence of Tyrosine-protein kinase receptor UFO (Homo sapiens) (P30530 whole entry): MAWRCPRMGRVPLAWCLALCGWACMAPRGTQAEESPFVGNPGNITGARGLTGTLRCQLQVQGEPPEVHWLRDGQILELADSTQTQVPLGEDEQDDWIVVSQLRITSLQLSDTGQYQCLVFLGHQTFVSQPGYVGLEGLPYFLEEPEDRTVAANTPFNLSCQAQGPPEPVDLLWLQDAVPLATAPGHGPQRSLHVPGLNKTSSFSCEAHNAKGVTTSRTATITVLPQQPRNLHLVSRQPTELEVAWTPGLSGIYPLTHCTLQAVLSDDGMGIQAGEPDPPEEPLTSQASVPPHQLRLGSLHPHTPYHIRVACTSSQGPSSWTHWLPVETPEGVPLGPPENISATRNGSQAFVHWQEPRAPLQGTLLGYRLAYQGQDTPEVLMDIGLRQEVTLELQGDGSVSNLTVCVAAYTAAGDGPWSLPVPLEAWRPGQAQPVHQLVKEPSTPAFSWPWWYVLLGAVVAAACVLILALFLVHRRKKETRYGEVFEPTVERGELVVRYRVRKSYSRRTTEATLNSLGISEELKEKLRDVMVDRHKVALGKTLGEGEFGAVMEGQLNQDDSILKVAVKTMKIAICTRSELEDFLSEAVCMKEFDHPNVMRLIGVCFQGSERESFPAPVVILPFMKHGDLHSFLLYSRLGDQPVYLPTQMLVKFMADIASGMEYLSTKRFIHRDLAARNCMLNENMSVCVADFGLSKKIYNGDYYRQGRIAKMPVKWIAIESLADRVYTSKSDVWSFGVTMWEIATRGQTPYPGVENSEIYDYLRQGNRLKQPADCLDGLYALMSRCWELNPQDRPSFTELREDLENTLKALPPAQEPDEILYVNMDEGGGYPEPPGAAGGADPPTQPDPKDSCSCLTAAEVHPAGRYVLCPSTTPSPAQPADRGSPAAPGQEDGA
Sequence of Mast/stem cell growth factor receptor Kit (Homo sapiens) (P10721 whole entry): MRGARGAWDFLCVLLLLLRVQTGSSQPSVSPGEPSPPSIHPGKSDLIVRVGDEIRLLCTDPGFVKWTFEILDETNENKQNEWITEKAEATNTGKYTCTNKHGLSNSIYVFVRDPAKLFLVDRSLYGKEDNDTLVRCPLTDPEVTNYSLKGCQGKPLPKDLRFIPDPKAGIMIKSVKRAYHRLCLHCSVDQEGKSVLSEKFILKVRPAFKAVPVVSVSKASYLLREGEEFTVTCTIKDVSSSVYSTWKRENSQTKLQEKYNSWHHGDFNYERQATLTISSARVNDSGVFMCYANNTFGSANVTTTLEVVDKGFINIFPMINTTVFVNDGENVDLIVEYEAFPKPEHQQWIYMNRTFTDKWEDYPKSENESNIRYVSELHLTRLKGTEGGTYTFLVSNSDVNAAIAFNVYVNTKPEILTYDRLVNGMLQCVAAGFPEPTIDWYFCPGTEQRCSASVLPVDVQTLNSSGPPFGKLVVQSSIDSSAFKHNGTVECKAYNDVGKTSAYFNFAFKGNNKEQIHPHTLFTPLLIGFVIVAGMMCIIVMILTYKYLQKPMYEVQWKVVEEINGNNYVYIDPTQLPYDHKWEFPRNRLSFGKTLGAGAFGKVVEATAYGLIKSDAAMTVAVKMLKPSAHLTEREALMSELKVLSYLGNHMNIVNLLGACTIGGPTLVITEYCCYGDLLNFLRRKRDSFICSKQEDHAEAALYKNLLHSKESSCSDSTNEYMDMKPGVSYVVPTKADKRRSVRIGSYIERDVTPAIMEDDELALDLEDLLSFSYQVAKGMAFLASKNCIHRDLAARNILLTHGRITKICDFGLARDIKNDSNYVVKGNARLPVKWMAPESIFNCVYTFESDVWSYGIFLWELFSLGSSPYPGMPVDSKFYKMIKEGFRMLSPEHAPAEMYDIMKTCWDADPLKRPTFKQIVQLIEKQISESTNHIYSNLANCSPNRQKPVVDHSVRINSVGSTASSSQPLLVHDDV
Sequence of Serine/threonine-protein kinase PLK1 (Homo sapiens) (P53350 whole entry): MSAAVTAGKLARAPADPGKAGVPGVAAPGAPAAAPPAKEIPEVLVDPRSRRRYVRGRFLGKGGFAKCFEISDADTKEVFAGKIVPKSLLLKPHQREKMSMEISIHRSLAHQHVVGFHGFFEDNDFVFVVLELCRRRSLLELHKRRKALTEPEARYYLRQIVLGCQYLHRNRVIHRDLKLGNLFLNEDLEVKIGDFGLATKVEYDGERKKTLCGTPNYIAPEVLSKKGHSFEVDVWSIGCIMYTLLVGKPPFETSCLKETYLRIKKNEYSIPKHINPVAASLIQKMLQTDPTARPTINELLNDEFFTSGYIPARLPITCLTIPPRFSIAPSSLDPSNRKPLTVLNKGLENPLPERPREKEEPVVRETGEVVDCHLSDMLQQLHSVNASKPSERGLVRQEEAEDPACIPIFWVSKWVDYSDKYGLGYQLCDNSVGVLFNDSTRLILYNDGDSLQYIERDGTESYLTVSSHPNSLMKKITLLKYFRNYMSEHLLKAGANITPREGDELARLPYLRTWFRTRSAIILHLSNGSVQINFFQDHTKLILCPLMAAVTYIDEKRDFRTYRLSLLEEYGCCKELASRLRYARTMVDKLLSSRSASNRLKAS
Sequence of Proto-oncogene tyrosine-protein kinase Src (Homo sapiens) (P12931 2-536 limits assumed): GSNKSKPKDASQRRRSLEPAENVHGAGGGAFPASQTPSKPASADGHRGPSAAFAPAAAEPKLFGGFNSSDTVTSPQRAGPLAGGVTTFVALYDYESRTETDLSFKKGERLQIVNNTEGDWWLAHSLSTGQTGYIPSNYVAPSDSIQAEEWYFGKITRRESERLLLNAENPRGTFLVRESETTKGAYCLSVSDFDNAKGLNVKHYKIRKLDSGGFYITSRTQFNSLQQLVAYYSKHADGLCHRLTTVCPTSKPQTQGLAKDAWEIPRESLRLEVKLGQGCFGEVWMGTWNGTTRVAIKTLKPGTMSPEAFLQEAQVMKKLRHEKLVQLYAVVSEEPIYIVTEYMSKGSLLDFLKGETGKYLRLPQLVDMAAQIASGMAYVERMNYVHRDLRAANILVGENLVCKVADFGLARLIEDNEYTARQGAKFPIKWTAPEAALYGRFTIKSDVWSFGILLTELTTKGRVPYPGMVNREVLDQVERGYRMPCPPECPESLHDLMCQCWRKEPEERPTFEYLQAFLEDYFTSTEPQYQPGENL

Cc1cn(-c2cc(NC(=O)Nc3ccc(-c4nc5[nH]ncc5[nH]4)c(C)c3)cc(C(F)(F)F)c2)cn1
GI50 [1]: 2.24 µM
GI50 [2]: 0.86 µM
IC50 ([3]; read-out: IC50): 0.05 µM
inhibition [4]: 37%
inhibition [5]: 61%
inhibition (Rattus norvegicus): 5%
inhibition [6]: 10%
inhibition [7]: 16%
inhibition [8]: 10%
inhibition [9]: 33%
inhibition [10]: 0%
inhibition [11]: 8%
inhibition [12]: 0%
inhibition [13]: 96%
inhibition [14]: 20%
inhibition [15]: 30%
inhibition [16]: 26%
inhibition [17]: 53%
inhibition [18]: 42%
inhibition [19]: 35%
inhibition [20]: 16%
inhibition [21]: 0%
inhibition [22]: 0%
inhibition [23]: 8%
inhibition [24]: 0%
inhibition [25]: 4%
inhibition [26]: 0%
inhibition [27]: 8%
inhibition [28]: 82%
inhibition [29]: 62%
inhibition [30]: 6%
inhibition [31]: 16%

CNC(=O)c1cc(Oc2ccc(NC(=O)Nc3ccc(Cl)c(C(F)(F)F)c3)cc2)ccn1 [SORAFENIB]
GI50 [1]: 5.58 µM
GI50 [2]: 0.65 µM

Cc1cc(NC(=O)Nc2cc(Cl)cc(C(F)(F)F)c2)ccc1-c1nc2c(cnn2Cc2ccccc2)n1C
GI50 [1]: 4.16 µM
GI50 [2]: 0.56 µM
IC50 [3]: Not Active

Cc1ccc(NC(=O)Nc2cc(Cl)cc(C(F)(F)F)c2)cc1-c1nc2c(cnn2Cc2ccccc2)n1C
GI50 [1]: 56.3 µM
GI50 [2]: 5.85 µM

COc1ccc(Cn2ncc3[nH]c(-c4cc(NC(=O)Nc5cc(Cl)cc(C(F)(F)F)c5)ccc4C)nc32)cc1
GI50 [1]: > 100 µM
GI50 [2]: > 100 µM

Cc1ccc(NC(=O)Nc2cc(Cl)cc(C(F)(F)F)c2)cc1-c1nc2[nH]ncc2[nH]1
GI50 [1]: > 100 µM
GI50 [2]: > 100 µM

O=C(Nc1ccc(-c2nc3c(cnn3Cc3ccccc3)[nH]2)cc1)Nc1ccc(Cl)c(Cl)c1
GI50 [1]: > 100 µM
GI50 [2]: 42.8 µM

Cc1ccc(NC(=O)Nc2cc(N3CCOCC3)cc(C(F)(F)F)c2)cc1-c1nc2c(cnn2Cc2ccccc2)n1C
GI50 [1]: > 100 µM
GI50 [2]: > 100 µM

Cc1cc(NC(=O)Nc2cc(Cl)cc(C(F)(F)F)c2)ccc1-c1nc2[nH]ncc2[nH]1
GI50 [1]: > 100 µM
GI50 [2]: 14.4 µM

Cc1c(F)cc(F)c(NC(=O)Nc2ccc(-c3nc4c(cnn4Cc4ccccc4)[nH]3)cc2)c1F
GI50 [1]: 51.7 µM
GI50 [2]: 0.98 µM

Cc1ccc(NC(=O)Nc2cc(N3CCOCC3)cc(C(F)(F)F)c2)cc1-c1nc2c(cnn2Cc2ccccc2)[nH]1
GI50 [1]: 4.29 µM
GI50 [2]: 0.72 µM
IC50 ([3]; read-out: IC50): 0.156 µM

Cc1ccc(NC(=O)c2cc(Cl)cc(C(F)(F)F)c2)cc1-c1nc2c(cnn2Cc2ccccc2)[nH]1
GI50 [1]: 2.06 µM
GI50 [2]: 1.14 µM
IC50 ([3]; read-out: IC50): 0.146 µM

COc1ccc(Cn2ncc3[nH]c(-c4ccc(NC(=O)Nc5cc(N6CCOCC6)cc(C(F)(F)F)c5)cc4C)nc32)cc1
GI50 [1]: > 100 µM
GI50 [2]: > 100 µM

O=C(Nc1ccc(-c2nc3c(cnn3Cc3ccccc3)[nH]2)cc1)Nc1cc(Cl)cc(C(F)(F)F)c1
GI50 [1]: 6.65 µM
GI50 [2]: 0.75 µM
IC50 ([3]; read-out: IC50): 0.37 µM

Cc1ccc2nc(NC(=O)Nc3ccc(-c4nc5[nH]ncc5[nH]4)c(C)c3)sc2c1
GI50 (A375P): inactive
GI50 (WM3629): inactive

COc1ccc(Cn2ncc3c2nc(-c2ccc(NC(=O)Nc4cc(Cl)cc(C(F)(F)F)c4)cc2C)n3C)cc1
GI50 [1]: 51.5 µM
GI50 [2]: 3.77 µM

Cc1ccc(NC(=O)Nc2c(F)cc(F)c(C)c2F)cc1-c1nc2c(cnn2Cc2ccccc2)[nH]1
GI50 [1]: 7.73 µM
GI50 [2]: 1.29 µM

COc1ccc(Cn2ncc3[nH]c(-c4cc(NC(=O)Nc5ccc(Cl)c(Cl)c5)ccc4C)nc32)cc1
GI50 [1]: 15.3 µM
GI50 [2]: 1.35 µM
IC50 ([3]; read-out: IC50): 0.839 µM

Cc1ccc(NC(=O)Nc2cccc(Cl)c2Cl)cc1-c1nc2[nH]ncc2[nH]1
GI50 (A375P): inactive
GI50 (WM3629): inactive

COc1ccc(Cn2ncc3[nH]c(-c4ccc(NC(=O)Nc5nc6ccc(C)cc6s5)cc4C)nc32)cc1
GI50 (A375P): inactive
GI50 (WM3629): inactive

Cc1ccc(NC(=O)c2cc(N3CCOCC3)cc(C(F)(F)F)c2)cc1-c1nc2[nH]ncc2[nH]1
GI50 (A375P): inactive
GI50 (WM3629): inactive

Cc1ccc(NC(=O)Nc2cc(Cl)cc(C(F)(F)F)c2)cc1-c1nc2c(cnn2Cc2ccccc2)[nH]1
GI50 [1]: 3.79 µM
GI50 [2]: 0.85 µM
IC50 ([3]; read-out: IC50): 0.076 µM

Cc1cc(NC(=O)Nc2cccc(Cl)c2Cl)ccc1-c1nc2[nH]ncc2[nH]1
GI50 (A375P): inactive
GI50 (WM3629): inactive

COc1ccc(Cn2ncc3[nH]c(-c4cc(NC(=O)Nc5c(F)cc(F)c(C)c5F)ccc4C)nc32)cc1
GI50 [1]: > 100 µM
GI50 [2]: > 100 µM

Cc1cc(NC(=O)Nc2cc(N3CCOCC3)cc(C(F)(F)F)c2)ccc1-c1nc2[nH]ncc2[nH]1
GI50 [1]: > 100 µM
GI50 (WM3629): inactive
